Data set [1] can be described thus: Antioxidant activity against AAPH-induced fluorescein peroxidation assessed as trolox equivalent measured every min for 35 mins by fluorimetric analysis. The format is functional. In a few lines:
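ORAC: samples were diluted from 20 mg/mL DMSO stock into 75 mM phosphate buffer (pH 7.4), then 2-fold serially, with each tested at two concentrations. Reaction used fluorescein (10 μL, 5 μM) and AAPH (170 μL, 20 mM). Fluorescence was read every minute for 35 min at 37 °C. Values come from a Trolox standard curve (12.5–100 μM) of net AUC and are given as μmol TE/g. Quadruplicate.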

The test system of data set [2] is Staphylococcus epidermidis. Kind of data set: Antibacterial activity against Staphylococcus epidermidis ATCC 35984 after overnight incubation by broth microdilution method. The format is functional. In a few lines: (§1)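 Broth microdilution (CLSI M7A7, modified) in tryptone soya broth with 0.025 g/mL glucose, replacing Mueller-Hinton. Compounds were 2-fold serially diluted in TSB containing 2% DMSO. Inoculum came from a 0.5 McFarland suspension diluted 1:100, giving about 5 × 10^5 cfu in 100 μL. Plates were incubated overnight at 37 °C. MIC = lowest concentration with no growth visible to the unaided eye.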
For orientation: In broth dilution the organism is exposed to a series of concentrations in liquid medium.

Data set [3] in a line: Cytotoxicity against mouse RAW264.7 cells after 24 hrs by ATPlite assay. It is filed as cell-based. The following applies: read-out: ED50. In a few lines:
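RAW264 cells were plated at 30 000/well in DMEM with 10% FBS. Compounds were tested at six concentrations from DMSO stocks diluted 20-fold in medium, for 24 h at 37 °C, 5% CO2. Cellular ATP was read by ATPlite luminescence. Triplicate; ED50 with 95% CI from curve fitting.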
Background: Cellular ATP, detected with luciferase, serves as a proxy for viable cell number.

For the next data set, the system named is Escherichia coli. Description: Antibacterial activity against Escherichia coli ATCC 25922 after overnight incubation by broth microdilution method. It is filed as functional. In a few lines: as §1
The test system of data set [4] is Staphylococcus aureus. Kind of data set: Antibacterial activity against Staphylococcus aureus ATCC 25923 incubated overnight followed by compound transfer to TSB medium measured after overnight incubation by cell counting. The format is functional.
The subject of data set [5] is RAW264.7. Kind of data set: Antiinflammatory activity in mouse RAW264.7 cells assessed as inhibition of LPS-induced TNFalpha production incubated for 1 hr prior to LPS-challenge measured after 20 hrs by immunoassay. It is filed as functional, cell-based. In a few lines:
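TNF-α was measured by mouse ELISA kit in the same LPS-stimulated RAW264 supernatants as the nitrite assay. Compounds were added 1 h before LPS (10 μL of 10 μg/mL), followed by 20 h incubation.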

Data set [6] has as its system RAW264.7. Kind of data set: Selectivity index, ratio of cytotoxic ED50 for mouse RAW264.7 cells to IC50 for LPS-induced nitric oxide synthesis in mouse RAW264.7 cells. The format is functional. In a few lines: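 Selectivity index = RAW264 cytotoxicity ED50 (24 h ATPlite) divided by IC50 for inhibition of LPS-induced nitrite production in RAW264 cells.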
For data set [7], the system named is Staphylococcus epidermidis. Description: Antibacterial activity against Staphylococcus epidermidis ATCC 35984 incubated overnight followed by compound transfer to TSB medium measured after overnight incubation by cell counting. The format is functional.
Data set [8] relates to Staphylococcus aureus. Description: Antibacterial activity against Staphylococcus aureus ATCC 29213 incubated overnight followed by compound transfer to TSB medium measured after overnight incubation by cell counting. It is filed as functional.
A short description of data set [9]: Cytotoxicity against Swiss albino mouse 3T3 cells. The format is cell-based, NIH3T3. The following applies: read-out: ED50 (the source's name).
Data set [10] can be described thus: Antiinflammatory activity in Swiss albino mouse 3T3 cells assessed as inhibition of calcium ionophore A23187-induced PGE2 synthesis incubated for 3 hrs prior to calcium ionophore A23187-challenge measured after 15 mins by enzyme immunoassay. The format is functional, cell-based. The following applies: NIH3T3. In a few lines:
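3T3 cells were seeded at 27 × 10^3/well in phenol-red-free DMEM with 5% FBS and 5% newborn calf serum, then left to attach overnight. Compounds in DMSO (0.5% final) were added for 3 h at 37 °C. A23187 (0.5 mM, 10 μL/well) was then added for 15 min. Supernatant was diluted 81-fold and PGE2 measured by EIA. Triplicate; percent inhibition relative to DMSO control.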

The test system of data set [11] is RAW264.7. Kind of data set: Antiinflammatory activity in mouse RAW264.7 cells assessed as inhibition of LPS-induced nitric oxide production incubated for 1 hr prior to LPS-challenge measured after 20 hrs by Griess method. It is filed as functional, cell-based. In a few lines: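 RAW264 cells (10^6 cells/mL, 120 μL/well) were pre-incubated for 20 h. Compounds in DMSO, diluted 20-fold in medium, were added for 1 h. LPS (10 μL of 10 μg/mL) was then added and incubation continued for 20 h. Nitrite was measured by Griess reagent (23 °C, 20 min, A550) against 0–100 μM standards. Triplicate; expressed as a percentage of solvent control.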
In general terms: Nitrite, measured by Griess reagent, commonly stands in for NO production.

In data set [12] the test system is Staphylococcus aureus. Description: Antibacterial activity against Staphylococcus aureus ATCC 25923 after overnight incubation by broth microdilution method. It is filed as functional. In a few lines: as §1
Data set [13] concerns Staphylococcus aureus. Kind of data set: Antibacterial activity against Staphylococcus aureus ATCC 29213 after overnight incubation by broth microdilution method. It is filed as functional. In a few lines: as §1
In the next data set the test system is NIH3T3. Description: Selectivity index, ratio of cytotoxic ED50 for Swiss albino mouse 3T3 cells to IC50 for calcium ionophore A23187-induced PGE2 synthesis in Swiss albino mouse 3T3 cells. The format is functional.
The test system of the next data set is Pseudomonas aeruginosa. Description: Antibacterial activity against Pseudomonas aeruginosa ATCC 27853 after overnight incubation by broth microdilution method. It is filed as functional. In a few lines: as §1

In brackets after ≈: the same amount, converted by molar mass. Activity calls are given as the source filed them.

Broadly, the MIC is the smallest concentration in the dilution series that meets the test's criterion for growth inhibition. One may read the MBC as the smallest concentration meeting the test's criterion for killing. Read a high MBC as less potent killing. Broadly, the IC50 is the concentration that gives 50% inhibition. As for `CC[C@H](C)C(=O)c1c(O)c(C)c(O)c2c1oc1c(C(=O)C(C)C)c(O)c(C)c(O)c12`, the Activity in [1] turned out to be 6280 µmol/g. Besides, the values for the MIC (in data set [2]; in the data set on Staphylococcus aureus [12]; with Staphylococcus aureus [13]) were 6 µM (≈ 2.49 µg/mL), 6 µM (≈ 2.49 µg/mL) and 12.1 µM (≈ 5.01 µg/mL), respectively. The CC50 at 24 h in data set [3] is 17.6 µM. Moreover, the MIC result in the data set with Escherichia coli is “inactive”. For the same compound, the MBC against Staphylococcus aureus [4] came to 24.1 µM (≈ 9.99 µg/mL); in data set [7] it was 6 µM (≈ 2.49 µg/mL); against Staphylococcus aureus [8], 24.1 µM (≈ 9.99 µg/mL). Besides, in the data set on RAW264.7 [5], the inhibition entry was “inactive”. For the same compound, the “Selectivity Index” value in the data set with RAW264.7 [6] amounted to 4. Further, the CC50 in data set [9] turned out to be 22.3 µM. Moreover, the figures for the IC50 (in [10]; in the data set on RAW264.7 [11]) were over 200 µM and 4.4 µM, respectively. Besides, in the data set with RAW264.7 [11], the inhibition result is “Dose-dependent effect”.

On to `CC[C@H](C)C(=O)c1c(O)c(C)c2oc3c(C)c(O)c(C(=O)C(C)C)c(O)c3c2c1O`, for which the Activity in data set [1] was determined as 2580 µmol/g. The MIC in data set [2] amounted to 1.9 µM (≈ 0.787 µg/mL); in the data set on Staphylococcus aureus [12] it was 0.5 µM (≈ 0.207 µg/mL); against Staphylococcus aureus [13], 3.9 µM (≈ 1.62 µg/mL). Besides, the CC50 at 24 h in data set [3] was found to be 6.5 µM. Besides, the MIC result in the data set on Escherichia coli was “inactive”. Further, the results for the MBC (against Staphylococcus aureus [4]; in [7]; with Staphylococcus aureus [8]) were 1.9 µM (≈ 0.787 µg/mL), 3.9 µM (≈ 1.62 µg/mL) and 3.9 µM (≈ 1.62 µg/mL), respectively. In the data set with RAW264.7 [5], the inhibition entry was “inactive”. The “Selectivity Index” value worked out at 10.83 in the data set with RAW264.7 [6] and 1.57 in the data set with NIH3T3. Moreover, the CC50 in [9] turned out to be 9.4 µM. The IC50 in data set [10] was 6 µM; in the data set on RAW264.7 [11], 0.6 µM. In the data set on RAW264.7 [11], the inhibition entry was “Dose-dependent effect”.

With `Cc1c(O)c(C(=O)C(C)C)c2oc3c(C(=O)C(C)C)c(O)c(C)c(O)c3c2c1O`, in data set [1], the Activity worked out at 609 µmol/g. The MIC worked out at 13.2 µM (≈ 5.29 µg/mL) in data set [2], 13.2 µM (≈ 5.29 µg/mL) in the data set on Staphylococcus aureus [12] and 26.5 µM (≈ 10.6 µg/mL) against Staphylococcus aureus [13]. Also, the CC50 at 24 h in data set [3] came to 142 µM. Moreover, the MIC entry in the data set on Escherichia coli and in the data set with Pseudomonas aeruginosa was “inactive” each time. The MBC in the data set with Staphylococcus aureus [4] worked out at 26.5 µM (≈ 10.6 µg/mL); in [7], 13.2 µM (≈ 5.29 µg/mL); in the data set with Staphylococcus aureus [8], 26.5 µM (≈ 10.6 µg/mL). Further, the inhibition entry with RAW264.7 [5] is “inactive”. Further, the “Selectivity Index” value with RAW264.7 [6] was found to be 1.6. For the same compound, the CC50 in data set [9] was determined as 44 µM. The values for the IC50 (in [10]; in the data set on RAW264.7 [11]) were over 200 µM and 89 µM, respectively.

For `CC[C@H](C)C(=O)c1c(O)c(C)c(O)c2c1oc1c(C(=O)[C@@H](C)CC)c(O)c(C)c(O)c12`, the Activity in data set [1] stood at 3640 µmol/g. In addition, the values for the MIC (in [2]; with Staphylococcus aureus [12]; in the data set with Staphylococcus aureus [13]) were 3.7 µM (≈ 1.59 µg/mL), 3.7 µM (≈ 1.59 µg/mL) and 7.2 µM (≈ 3.09 µg/mL), respectively. Moreover, the CC50 at 24 h in [3] was 6.8 µM. Also, in the data set on Escherichia coli, the MIC entry was “inactive”. Further, the MBC came out at 3.7 µM (≈ 1.59 µg/mL) against Staphylococcus aureus [4], 3.7 µM (≈ 1.59 µg/mL) in [7] and 14.7 µM (≈ 6.3 µg/mL) in the data set on Staphylococcus aureus [8]. Besides, the inhibition result in the data set on RAW264.7 [5] was “inactive”. For the same compound, the “Selectivity Index” value in the data set with RAW264.7 [6] is listed as 1.36. The CC50 in data set [9] came out at 24.1 µM. Further, the results for the IC50 (in data set [10]; in the data set with RAW264.7 [11]) were over 200 µM and 5 µM, respectively. The inhibition entry in the data set on RAW264.7 [11] is “Dose-dependent effect”.

Consider `CC[C@H](C)C(=O)c1c(O)c(C)c2oc3c(C)c(O)c(C(=O)CC(C)C)c(O)c3c2c1O` [RHODOMYRTOXIN C], for which the Activity in data set [1] came to 1010 µmol/g. In addition, the values for the MIC (in data set [2]; against Staphylococcus aureus [12]; against Staphylococcus aureus [13]) were 1.9 µM (≈ 0.814 µg/mL), 0.9 µM (≈ 0.386 µg/mL) and 7.2 µM (≈ 3.09 µg/mL), respectively. In [3], the CC50 at 24 h stood at 1.4 µM. In the data set on Escherichia coli, the MIC entry is “inactive”. The MBC in the data set with Staphylococcus aureus [4] is 0.9 µM (≈ 0.386 µg/mL); in [7], 1.9 µM (≈ 0.814 µg/mL); in the data set with Staphylococcus aureus [8], 7.2 µM (≈ 3.09 µg/mL). Moreover, the inhibition entry with RAW264.7 [5] is “inactive”. The “Selectivity Index” value in the data set on RAW264.7 [6] is 1.17; with NIH3T3, 2.06. In addition, the CC50 in data set [9] was 7 µM. The IC50 in data set [10] was determined as 3.4 µM; with RAW264.7 [11], 1.2 µM. Further, the inhibition entry in the data set with RAW264.7 [11] is “Dose-dependent effect”.

`Oc1cc(O)c2c(c1)O[C@H](c1ccc(O)c(O)c1)[C@H](O)C2`: the Activity in [1] was found to be 29200 µmol/g.

Consider `Cc1c(O)c(C(=O)C(C)C)c(O)c2c1oc1c(C)c(O)c(C(=O)C(C)C)c(O)c12`, for which the Activity in data set [1] worked out at 1450 µmol/g. The MIC (in data set [2]; against Staphylococcus aureus [12]; against Staphylococcus aureus [13]) was 2.7 µM (≈ 1.08 µg/mL) each time. Moreover, the CC50 at 24 h in data set [3] was found to be 12 µM. Moreover, the MIC result with Escherichia coli and in the data set with Pseudomonas aeruginosa was “inactive” in each case. Also, the MBC stood at 5.7 µM (≈ 2.28 µg/mL) in the data set with Staphylococcus aureus [4], 22.7 µM (≈ 9.09 µg/mL) in data set [7] and 11.4 µM (≈ 4.56 µg/mL) in the data set with Staphylococcus aureus [8]. In addition, the inhibition result with RAW264.7 [5] is “inactive”. Besides, the “Selectivity Index” value in the data set with RAW264.7 [6] was 3.53; in the data set on NIH3T3, 3.4. Further, the CC50 in data set [9] was 15.3 µM. The figures for the IC50 (in [10]; in the data set on RAW264.7 [11]) were 4.5 µM and 3.4 µM, respectively. Besides, the inhibition result with RAW264.7 [11] was “Dose-dependent effect”.

For the compound `C[C@H]1COc2c(N3CCN(C)CC3)c(F)cc3c(=O)c(C(=O)O)cn1c23` [LEVOFLOXACIN], the MIC (in data set [2]; in the data set on Escherichia coli; against Pseudomonas aeruginosa; with Staphylococcus aureus [12]; against Staphylococcus aureus [13]) was under 0.53 µM throughout.
